{"source": "ChEMBL document CHEMBL5260841", "about": "“Discovery of N-(4-(6-Acetamidopyrimidin-4-yloxy)phenyl)-2-(2-(trifluoromethyl)phenyl)acetamide (CHMFL-FLT3-335) as a Potent FMS-like Tyrosine Kinase 3 Internal Tandem Duplication (FLT3-ITD) Mutant Selective Inhibitor for Acute Myeloid Leukemia” (J Med Chem, 2019)", "system": "U-937", "test": "Antiproliferative activity against human U-937 cells transfected with wild type FLT3 assessed as cell growth inhibition incubated for 72 hrs by CCK-8 assay", "format": "functional", "procedure,_shortened": "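Cells kept at 37 °C, 5% CO2. MV4-11 grown in IMDM with 10% FBS. MOLM13, MOLM14, U937 and HL-60 grown in RPMI 1640 with 10% FBS. OCI-AML-2 grown in α-MEM with 20% FBS. Seeded at 1500-3000 cells/well and exposed to a concentration series for 72 h. Viability read by CCK8 absorbance at 450 nm.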", "data": [{"smiles": "CC(=O)Nc1cc(Oc2ccc(NC(=O)Cc3ccccc3C(F)(F)F)cc2)ncn1", "values": [{"measurement": "GI50", "value": "> 10", "unit": "µM"}]}]}
